From ChEMBL document CHEMBL1140176, “Intracellular trapping of cycloSal-pronucleotides: modification of prodrugs with amino acid esters” (J Med Chem, 2008) come the findings set out here.

Molecules are shown by their SMILES.

For one series, the system named is Serum. Description: Stability in human serum assessed as hydrolysis half life at pH 6.8. In kind it is ADME, cell-free. The gist of the method:
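Human serum at 50%, diluted with phosphate buffered saline to pH 6.8. Triester conversion followed over time and hydrolysis half-life derived.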

The nature of series [1]: Stability in 25 mM phosphate buffer assessed as hydrolysis half life at pH 7.3. In kind it is physicochemical. To be noted: for t1/2: buffer; for half-life: phosphate buffer.
Series [2] deals with CCRF-CEM. Briefly: (§1) Cytotoxicity against human CEM cells. In kind it is cell-based. Particulars: ccrf-cem. The gist of the method:
(§2)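 Wild-type CEM cells exposed to test compound dilutions. Value reported as 50% cytotoxic concentration.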

The test system of series [3] is Human immunodeficiency virus 2. Description: Antiviral activity against HIV2 ROD in thymidine kinase deficient human CEM cells. In kind it is functional, organism-based, CCRF-CEM. A digest of the protocol:
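Thymidine kinase-deficient CEM/TK⁻ cells at 4 × 10⁵ cells/mL infected with HIV-2 ROD at ~100 CCID₅₀/mL, then mixed 1:1 with compound dilutions. Microscopic scoring of giant cell formation at 4-5 days. EC50 is the mean of two to three independent experiments.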

Series [4] in a line: (§3) Stability in human CEM cell extract assessed as hydrolysis half life at pH 6.9. In kind it is ADME, CCRF-CEM. Particulars: CEM cell extract.
A short description of series [5]: as §1. Type of series: cell-based, CCRF-CEM. Particulars: CEM cells. A digest of the protocol: as §2
Series [6] has as its system Human immunodeficiency virus 1. Briefly: Antiviral activity against HIV1 in human CEM cells. In kind it is functional, organism-based. Particulars: Human immunodeficiency virus 1, CCRF-CEM. The gist of the method: (§4)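 CEM/0 cells at 4 × 10⁵ cells/mL infected with HIV-1 or HIV-2 (ROD, stocks from infected MT-4 supernatants) at ~100 CCID₅₀/mL, mixed 1:1 with serial compound dilutions. Giant cell formation scored microscopically after 4-5 days.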

Series [7] has as its system Human immunodeficiency virus 2. Description: Antiviral activity against HIV2 ROD in human CEM cells. Type of series: functional, organism-based, CCRF-CEM. A digest of the protocol:
as §4

For series [8], the system named is CCRF-CEM. Described as §3. In kind it is ADME. To be noted: ccrf-cem.
[9] abbreviates: Human immunodeficiency virus 2, ROD, CCRF-CEM.

One may read the CC50 as the concentration at which the toxic effect on the cells reaches its halfway point. A lower CC50 goes with harm at low concentration. What is called EC50 is the concentration that produces a half-maximal response. The half-life is the time needed for the level to fall by half in the phase considered. For the compound `Cc1cn([C@H]2C=C[C@@H](COP3(=O)OCc4cc(CCC(=O)N[C@@H](C)C(=O)OCc5ccccc5)ccc4O3)O2)c(=O)[nH]c1=O` (stereo in doubt; form 2), the t1/2 in the series with Serum stood at 1.3 h; in [1] it was 8.8 h. Further, in the series with CCRF-CEM [2], the CC50 stood at 61000 nM. Moreover, in series [3] (ccrf-cem), the EC50 worked out at 1000 nM. For the same compound, in [4], the half-life was 0.5 h.
Regarding `COC(=O)[C@@H]1CCCN1C(=O)CCc1ccc2c(c1)COP(=O)(OC[C@@H]1C=C[C@H](n3cc(C)c(=O)[nH]c3=O)O1)O2` (some centres not stated), the half-life was 7.9 h in series [1] and 1.1 h in series [4]. In [5], this compound gave a CC50 of 182000 nM. In addition, the EC50 in [6] was 1300 nM; in series [3] (setting [9]), 2800 nM; in [7] (setting [9]), 1600 nM.
In the case of `Cc1cn([C@H]2C=C[C@@H](COP3(=O)OCc4cc(CCC(=O)NCC(=O)OCc5ccccc5)ccc4O3)O2)c(=O)[nH]c1=O` (some centres not stated), the half-life was 6.2 h in [1] and 4.8 h in [4]. In addition, the CC50 in series [5] is 75000 nM. Also, the EC50 in [6] was found to be 310 nM; in [3] (setting [9]), 400 nM; in series [7] (setting [9]) it was 470 nM.
As to `Cc1cn([C@H]2C=C[C@@H](COP3(=O)OCc4cc(CCC(=O)N[C@@H](C)C(=O)OC(C)(C)C)ccc4O3)O2)c(=O)[nH]c1=O` (some centres not stated), the half-life in series [1] is 5.7 h; in series [4] it was 6.8 h. Moreover, the CC50 in [5] is 53000 nM. Also, the EC50 in series [6] worked out at 300 nM; in series [3] (setting [9]), 3800 nM; in series [7] (setting [9]), 400 nM.
Turning to `Cc1cn([C@H]2C=C[C@@H](COP3(=O)OCc4cc(CCC(=O)N5CCC[C@H]5C(=O)OCc5ccccc5)ccc4O3)O2)c(=O)[nH]c1=O` (some centres not stated), the half-life is 6.1 h in series [1] and 0.4 h in series [4]. Moreover, in series [5], it took 46000 nM to reach half-maximal cytotoxicity (CC50). Moreover, the EC50 turned out to be 700 nM in [6], 21000 nM in series [3] (setting [9]) and 1100 nM in series [7] (setting [9]).
`Cc1cn([C@H]2C=C[C@@H](COP3(=O)OCc4cc(CCC(=O)N[C@@H](C)C(=O)O)ccc4O3)O2)c(=O)[nH]c1=O` (some centres not stated): the results for the half-life in series [1] and in [4] were 12 h and 7 h, respectively. This compound also registered a CC50 in series [5] of 77000 nM. The EC50 in [6] worked out at 500 nM; in series [3] (setting [9]), 4100 nM; in [7] (setting [9]) it was 400 nM.
Take `Cc1cn([C@H]2C=C[C@@H](COP3(=O)OCc4cc(CCC(=O)O)ccc4O3)O2)c(=O)[nH]c1=O` (some centres not stated): the half-life in series [1] is 13 h. Besides, the CC50 in series [5] is 74000 nM. Further, the EC50 in series [6] turned out to be 140 nM; in series [3] (setting [9]), 50000 nM; in [7] (setting [9]), 800 nM.
`Cc1cn([C@H]2C=C[C@@H](COP3(=O)OCc4cc(CCC(=O)N[C@@H](C)C(=O)OCc5ccccc5)ccc4O3)O2)c(=O)[nH]c1=O` (stereo in doubt; form 1): the results for the t1/2 (in the series on Serum; in series [1]; in the series with CCRF-CEM [8]) were 4.4 h, 4.5 h and 0.5 h, respectively. In the series on CCRF-CEM [2], this compound came in with a CC50 of 48000 nM. Moreover, the EC50 in [7] (ccrf-cem) amounted to 300 nM.
On to `COC(=O)[C@@H](C)NC(=O)CCc1ccc2c(c1)COP(=O)(OC[C@@H]1C=C[C@H](n3cc(C)c(=O)[nH]c3=O)O1)O2` (some centres not stated), for which the half-life is 5 h in series [1] and 6.2 h in series [4]. In addition, the CC50 in [5] was determined as 61000 nM. The EC50 in series [6] came out at 400 nM; in series [3] (setting [9]), 4200 nM; in series [7] (setting [9]), 400 nM.
In the case of `Cc1cn([C@H]2C=C[C@@H](COP3(=O)OCc4cc(CCC(=O)N[C@@H](C)C(=O)OCc5ccccc5)ccc4O3)O2)c(=O)[nH]c1=O` (stereo in doubt; form 3), in [1], the half-life was 6.4 h. The same compound yielded a CC50 in the series on CCRF-CEM [2] of 23000 nM. For the same compound, the 50% effective concentration (EC50) in series [6] was found to be 300 nM; in [3] (ccrf-cem) it was 300 nM; in series [7] (setting [9]), 400 nM.
With `COC(=O)CNC(=O)CCc1ccc2c(c1)COP(=O)(OC[C@@H]1C=C[C@H](n3cc(C)c(=O)[nH]c3=O)O1)O2` (some centres not stated), the half-life in series [1] was 6.5 h; in [4], 4.5 h. Further, half-maximal cytotoxicity in [5] (CC50) was put at 220000 nM. The EC50 in [6] is 2000 nM; in series [3] (setting [9]) it was 4000 nM; in series [7] (setting [9]), 1600 nM.
For `COC(=O)[C@H](C)NC(=O)CCc1ccc2c(c1)COP(=O)(OC[C@@H]1C=C[C@H](n3cc(C)c(=O)[nH]c3=O)O1)O2` (some centres not stated), the half-life was 6.4 h in series [1] and 1.1 h in [4]. For the same compound, in series [5], the midpoint of cytotoxicity, the CC50, lay at 152000 nM. Also, the EC50 in [6] is 800 nM; in [3] (setting [9]), 2500 nM; in series [7] (setting [9]), 700 nM.
Consider `Cc1cn([C@H]2C=C[C@@H](CO)O2)c(=O)[nH]c1=O` [STAVUDINE], for which, in [5], it took 234000 nM to reach half-maximal cytotoxicity (CC50). For the same compound, the EC50 in [6] came to 480 nM; in series [3] (setting [9]), 47500 nM; in [7] (setting [9]), 630 nM.
